# Test results reported in ChEMBL document CHEMBL1123588, “Synthesis and antisecretory and antiulcer activities of derivatives and analogues of 2-(2-pyridyl)tetrahydrothiophene-2-carbothioamide” (1987).
# Tests used:
# Rattus norvegicus [1] = organism: Rattus norvegicus; test: Antisecretory activity against histamine stimulated gastric acid secretion in Shay rats expressed as ED50; format: functional; settings: Stomach
# How it was run: (§1)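 Histamine-stimulated Shay rats: females (OFA, 150–175 g, n=6/group), fasted 24 h. Oral dosing in 10% gum arabic, 1 h pre-histamine (100 mg/kg sc), promethazine 10 mg/kg ip pretreatment. Pylorus ligation under chloral hydrate; 2 h gastric juice titrated with 0.1 N NaOH. Lower doses tested when 30 mg/kg gave >80% inhibition; ED50 from regression line.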
# Rattus norvegicus [2] = test: Antisecretory activity against histamine stimulated gastric acid secretion in Shay rats by peroral administration of 30 mg /kg was determined; format: functional; settings: Stomach, po
# How it was run: (§2)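 Female OFA rats, 150–175 g, six per group, fasted 24 h with water allowed. Dose given orally in 10% gum arabic (5 mL/kg) 1 h before histamine 100 mg/kg sc. Promethazine 10 mg/kg ip 30 min before histamine; pylorus ligated under chloral hydrate 30 min after. Juice collected 2 h, titrated with 0.1 N NaOH. Acid output compared with controls by Student's t test.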
# Rattus norvegicus [3] = test: Antiulcer activity against restraint-induced gastric erosions in rats, following 100 mg/kg p.o. administration.; format: functional, Stomach; settings: route oral
# How it was run: (§3)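 Restraint-stress erosions (Rossi): female OFA rats, 150–175 g, six per group, fasted 24 h. Oral dose in 10% gum arabic (5 mL/kg) 1 h before restraint in wire-netting cages. Rats killed 24 h later and gastric mucosal erosions assessed. A rat counted protected with no erosion; read-out is % protected rats.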
# Rattus norvegicus [4] = test: Antisecretory activity against histamine stimulated gastric acid secretion in Shay rats by peroral administration of 30 mg /kg was determined: activity not statistically significant; format: functional; settings: Stomach, po; how it was run: as §2
# Rattus norvegicus [5] = organism: Rattus norvegicus; test: animal or person; settings: Stomach
# Rattus norvegicus [6] = test: Antiulcer activity by protection of restraint-induced gastric erosions in rats, by using the technique of Rossi was determined at peroral dose of 5 mg/kg; format: functional, Stomach; settings: route oral; how it was run: as §3
# Rattus norvegicus [7] = test: Antiulcer activity by protection of restraint-induced gastric erosions in rats, by using the technique of Rossi was determined at peroral dose of 10 mg/kg; format: functional, Stomach; settings: route oral; how it was run: as §3
# Rattus norvegicus [8] = test: Antiulcer activity by protection of restraint-induced gastric erosions in rats, by using the technique of Rossi was determined at peroral dose of 30 mg/kg; format: functional, Stomach; settings: route oral; how it was run: as §3
# Rattus norvegicus [9] = organism: Rattus norvegicus; test: Antisecretory activity against histamine stimulated gastric acid secretion in Shay rats expressed as ED50 value ranges from (2.5-12.1); format: functional; settings: Stomach; how it was run: as §1
# Rattus norvegicus [10] = organism: Rattus norvegicus; test: Antiulcer activity against histamine stimulated gastric acid secretion in Shay rats expressed as ED50; format: functional; settings: Stomach
# Rattus norvegicus [11] = test: Antiulcer activity by protection of restraint-induced gastric erosions in rats, by using the technique of Rossi was determined at peroral dose of 4.5 mg/kg; format: functional, Stomach; settings: route oral; how it was run: as §3
# Rattus norvegicus [12] = organism: Rattus norvegicus; test: Antisecretory activity against histamine stimulated gastric acid secretion in Shay rats expressed as ED50 value ranges from (0.1-1.3); format: functional; settings: Stomach; how it was run: as §1
# Rattus norvegicus [13] = test: Antisecretory activity against histamine stimulated gastric acid secretion in Shay rats by peroral administration of 30 mg /kg was determined :activity not statistically significant; format: functional; settings: Stomach, po; how it was run: as §2
# Rattus norvegicus [14] = organism: Rattus norvegicus; test: Antisecretory activity against histamine stimulated gastric acid secretion in Shay rats expressed as ED50 value ranges from (0.6-3.8); format: functional; settings: Stomach; how it was run: as §1
# Rattus norvegicus [15] = organism: Rattus norvegicus; test: Antisecretory activity against histamine stimulated gastric acid secretion in Shay rats expressed as ED50 value ranges from (1.7-17.4); format: functional; settings: Stomach; how it was run: as §1
# Rattus norvegicus [16] = organism: Rattus norvegicus; test: Antisecretory activity against histamine stimulated gastric acid secretion in Shay rats expressed as ED50 value ranges from (0.8-2.8); format: functional; settings: Stomach; how it was run: as §1
# Rattus norvegicus [17] = organism: Rattus norvegicus; test: Antisecretory activity against histamine stimulated gastric acid secretion in Shay rats expressed as ED50; value ranges from (1.0-6.5); format: functional; settings: Stomach; how it was run: as §1
# Rattus norvegicus [18] = organism: Rattus norvegicus; test: Antisecretory activity against histamine stimulated gastric acid secretion in Shay rats expressed as ED50 value ranges from (2.7-12.3); format: functional; settings: Stomach; how it was run: as §1
# Rattus norvegicus [19] = organism: Rattus norvegicus; test: Antisecretory activity against histamine stimulated gastric acid secretion in Shay rats expressed as ED50; value ranges from (0.5-2); format: functional; settings: Stomach; how it was run: as §1
# Rattus norvegicus [20] = organism: Rattus norvegicus; test: Antisecretory activity against histamine stimulated gastric acid secretion in Shay rats expressed as ED50; value ranges from(0.5-22.3).; format: functional; settings: Stomach; how it was run: as §1
# Rattus norvegicus [21] = organism: Rattus norvegicus; test: Antisecretory activity against histamine stimulated gastric acid secretion in Shay rats expressed as ED50; value ranges from (0.1-2.2); format: functional; settings: Stomach; how it was run: as §1
# Rattus norvegicus [22] = organism: Rattus norvegicus; test: Antisecretory activity against histamine stimulated gastric acid secretion in Shay rats expressed as ED50 value ranges from (1-2.6); format: functional; settings: Stomach; how it was run: as §1
# Rattus norvegicus [23] = organism: Rattus norvegicus; test: Antisecretory activity against histamine stimulated gastric acid secretion in Shay rats expressed as ED50 value ranges from (1.3-7.1); format: functional; settings: Stomach; how it was run: as §1
# Rattus norvegicus [24] = organism: Rattus norvegicus; test: Antiulcer activity by protection of restraint-induced gastric erosions in rats, by using the technique of Rossi was determined at peroral dose of; format: functional, Stomach; how it was run: as §3
smiles,measurement,setting,value
C/N=C(\S)C1(c2cnccn2)CCCS1 (centres undefined),ED50,Rattus norvegicus [1],> 30 mg/kg
same,inhibition in vivo at 30 mg/kg,Rattus norvegicus [2],38%
same,Protection,Rattus norvegicus [3],100%
CN(C)CCC/N=C(\S)C1(c2ccccn2)CCCS1 (centres undefined),inhibition in vivo at 30 mg/kg,Rattus norvegicus [4],0%
same,ED50,Rattus norvegicus [1],> 30 mg/kg
same,Protection,Rattus norvegicus [3],0%
CN/C(=N\CCSCc1nc[nH]c1C)NC#N [CIMETIDINE],ED50,Rattus norvegicus [5],30 mg/kg
same,Protection,Rattus norvegicus [3],50%
C/N=C(\S)C1(c2ccccn2)OCCCS1 (centres undefined),Protection,Rattus norvegicus [6],50%
same,ED50,Rattus norvegicus [1],1.6 mg/kg
C/N=C(\S)C1(c2ccccn2)SCCCS1,ED50,Rattus norvegicus [1],5.7 mg/kg
same,Protection,Rattus norvegicus [7],50%
C/N=C(\S)C1(c2cccnn2)CCCS1 (centres undefined),Protection,Rattus norvegicus [3],100%
CCCC/N=C(\S)C1(c2ccccn2)CCCS1 (centres undefined),Protection,Rattus norvegicus [8],100%
same,ED50,Rattus norvegicus [9],5.5 mg/kg
N/N=C(\S)C1(c2ccccn2)CCCS1 (centres undefined),inhibition in vivo at 30 mg/kg,Rattus norvegicus [4],0%
same,ED50,Rattus norvegicus [1],> 30 mg/kg
same,Protection,Rattus norvegicus [3],0%
CNC(=S)C1(c2ccccn2)CCCS1 (centres undefined) [PICARTAMIDE],ED50,Rattus norvegicus [10],5.9 mg/kg
same,Protection,Rattus norvegicus [11],50%
same,ED50,Rattus norvegicus [12],0.4 mg/kg
S=C(Nc1ccccc1)C1(c2ccccn2)CCCS1 (centres undefined),inhibition in vivo at 30 mg/kg,Rattus norvegicus [13],0%
same,ED50,Rattus norvegicus [1],> 30 mg/kg
Cc1cnc2c(c1)CCCC2C(N)=S (centres undefined) [TIQUINAMIDE],ED50,Rattus norvegicus [14],1.6 mg/kg
NC(=S)C1(c2ccccn2)SCCCS1,ED50,Rattus norvegicus [1],2.8 mg/kg
same,Protection,Rattus norvegicus [3],100%
N=C(S)C(c1ccccc1)c1ccccn1 (centres undefined),ED50,Rattus norvegicus [15],5.5 mg/kg
S=C(N1CCOCC1)C1(c2ccccn2)CCCS1 (centres undefined),ED50,Rattus norvegicus [1],≤ 30 mg/kg
same,inhibition in vivo at 30 mg/kg,Rattus norvegicus [2],54%
same,Protection,Rattus norvegicus [3],83%
CNC(=S)C1(c2cccc(C)n2)CCCS1 (centres undefined) [LUCARTAMIDE],Protection,Rattus norvegicus [7],50%
same,ED50,Rattus norvegicus [16],1.5 mg/kg
S=C(NCc1ccccc1)C1(c2ccccn2)CCCS1 (centres undefined),ED50,Rattus norvegicus [1],≤ 30 mg/kg
same,inhibition in vivo at 30 mg/kg,Rattus norvegicus [2],58%
same,Protection,Rattus norvegicus [3],100%
C/N=C(\S)C1(c2ccccn2)CCCCS1 (centres undefined),ED50,Rattus norvegicus [17],2.6 mg/kg
same,Protection,Rattus norvegicus [7],100%
CN(C)CC/N=C(\S)C1(c2ccccn2)CCCS1 (centres undefined),inhibition in vivo at 30 mg/kg,Rattus norvegicus [4],0%
same,ED50,Rattus norvegicus [1],> 30 mg/kg
same,Protection,Rattus norvegicus [3],16%
CN(C)C(=S)C1(c2ccccn2)CCCS1 (centres undefined),ED50,Rattus norvegicus [1],< 30 mg/kg
same,inhibition in vivo at 30 mg/kg,Rattus norvegicus [2],74%
same,Protection,Rattus norvegicus [3],83%
C=CCNC(=S)C1(c2ccccn2)CCCS1 (centres undefined),inhibition in vivo at 30 mg/kg,Rattus norvegicus [4],20%
same,ED50,Rattus norvegicus [1],> 30 mg/kg
same,Protection,Rattus norvegicus [3],0%
OCC/N=C(\S)C1(c2ccccn2)CCCS1 (centres undefined),inhibition in vivo at 30 mg/kg,Rattus norvegicus [4],25%
same,ED50,Rattus norvegicus [1],> 30 mg/kg
same,Protection,Rattus norvegicus [3],16%
C/N=C(\S)C1(c2ccc(C)cn2)CCCS1 (centres undefined),ED50,Rattus norvegicus [18],5.7 mg/kg
same,Protection,Rattus norvegicus [7],60%
C/N=C(\S)C1(c2ccncc2)CCCS1 (centres undefined),ED50,Rattus norvegicus [1],≤ 30 mg/kg
same,inhibition in vivo at 30 mg/kg,Rattus norvegicus [2],53%
same,Protection,Rattus norvegicus [3],83%
C/N=C(\S)C1(c2cc(C)ccn2)CCCS1 (centres undefined),ED50,Rattus norvegicus [19],1 mg/kg
same,Protection,Rattus norvegicus [7],83%
NC(=S)C1(c2ccccn2)CCCS1 (centres undefined),ED50,Rattus norvegicus [20],3.2 mg/kg
same,Protection,Rattus norvegicus [3],100%
CCCCCCC/N=C(\S)C1(c2ccccn2)CCCS1 (centres undefined),ED50,Rattus norvegicus [1],> 30 mg/kg
same,inhibition in vivo at 30 mg/kg,Rattus norvegicus [2],0%
same,Protection,Rattus norvegicus [3],33%
C/N=C(\S)C1(c2ccccn2)CCCO1 (centres undefined),Protection,Rattus norvegicus [11],66%
same,ED50,Rattus norvegicus [21],0.5 mg/kg
CC/N=C(\S)C1(c2ccccn2)CCCS1 (centres undefined),Protection,Rattus norvegicus [7],50%
same,ED50,Rattus norvegicus [22],1.6 mg/kg
CN1CCN(C(=S)C2(c3ccccn3)CCCS2)CC1 (centres undefined),inhibition in vivo at 30 mg/kg,Rattus norvegicus [4],8%
same,ED50,Rattus norvegicus [1],> 30 mg/kg
same,Protection,Rattus norvegicus [3],0%
C/N=C(\S)C1(c2ccc3ccccc3n2)CCCS1 (centres undefined),ED50,Rattus norvegicus [23],3 mg/kg
same,Protection,Rattus norvegicus [3],100%
C/N=C(\S)C1(c2cccnc2)CCCS1 (centres undefined),ED50,Rattus norvegicus [1],≥ 30 mg/kg
same,inhibition in vivo at 30 mg/kg,Rattus norvegicus [2],49%
same,Protection,Rattus norvegicus [3],100%
CCCCc1ccnc(C2(/C(S)=N/C)CCCS2)c1 (centres undefined),ED50,Rattus norvegicus [1],< 30 mg/kg
same,inhibition in vivo at 30 mg/kg,Rattus norvegicus [2],78%
same,Protection,Rattus norvegicus [3],100%
S=C(N1CCCCC1)C1(c2ccccn2)CCCS1 (centres undefined),inhibition in vivo at 30 mg/kg,Rattus norvegicus [4],30%
same,Protection,Rattus norvegicus [3],83%
Cc1cccc(C2(C(=N)S)CCCS2)n1 (centres undefined),ED50,Rattus norvegicus [1],< 30 mg/kg
same,inhibition in vivo at 30 mg/kg,Rattus norvegicus [2],71%
same,Protection,Rattus norvegicus [3],100%
CCCCCCCCCCCC/N=C(\S)C1(c2ccccn2)CCCS1 (centres undefined),Protection,Rattus norvegicus [24],0%
same,ED50,Rattus norvegicus [1],> 30 mg/kg
same,inhibition in vivo at 30 mg/kg,Rattus norvegicus [2],0%
